In the library only some 0.98% were active in any assay of this set; here they are far more common.
ERAP1 inh: inhibitors of human ERAP1 aminopeptidase. inhibition, % at 10.7 µM. 340,000 tested, 0.15% active. recombinant ERAP1, Leu-AMC fluorescence, 60 min;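 active means mean replicate inhibition of at least 30%, or all replicates individually reaching that 30% level; inactive means mean below 30% and not every replicate reaching it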;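 further: 0% = neutral control wells and 100% = L-leucinethiol positive control wells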
Target sequence (Q9NZ08 whole entry, looked up): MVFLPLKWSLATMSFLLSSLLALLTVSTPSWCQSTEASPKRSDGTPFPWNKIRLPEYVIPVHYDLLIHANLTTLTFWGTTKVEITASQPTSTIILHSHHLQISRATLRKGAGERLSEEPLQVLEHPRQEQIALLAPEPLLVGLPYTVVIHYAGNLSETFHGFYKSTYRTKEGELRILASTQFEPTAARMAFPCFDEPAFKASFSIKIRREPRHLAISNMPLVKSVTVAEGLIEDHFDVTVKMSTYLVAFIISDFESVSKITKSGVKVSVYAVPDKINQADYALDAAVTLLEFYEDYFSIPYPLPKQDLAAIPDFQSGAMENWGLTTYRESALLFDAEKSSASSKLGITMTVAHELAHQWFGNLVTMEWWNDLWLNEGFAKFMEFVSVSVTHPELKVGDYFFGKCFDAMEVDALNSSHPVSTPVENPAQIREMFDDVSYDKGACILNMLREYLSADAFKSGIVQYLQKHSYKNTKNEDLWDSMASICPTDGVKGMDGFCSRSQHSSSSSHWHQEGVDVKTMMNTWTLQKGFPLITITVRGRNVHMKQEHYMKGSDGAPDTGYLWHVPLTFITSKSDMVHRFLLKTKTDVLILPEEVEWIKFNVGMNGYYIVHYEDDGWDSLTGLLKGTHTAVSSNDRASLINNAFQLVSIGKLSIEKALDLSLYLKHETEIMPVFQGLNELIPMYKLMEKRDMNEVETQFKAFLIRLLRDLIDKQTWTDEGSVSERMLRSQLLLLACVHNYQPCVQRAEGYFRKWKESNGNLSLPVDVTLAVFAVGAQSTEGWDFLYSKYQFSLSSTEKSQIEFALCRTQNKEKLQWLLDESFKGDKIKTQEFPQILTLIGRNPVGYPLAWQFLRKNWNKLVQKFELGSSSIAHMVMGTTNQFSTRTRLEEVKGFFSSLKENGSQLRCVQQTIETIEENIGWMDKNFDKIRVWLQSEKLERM
PGC1a acetyl inh: PGC1a acetylation modulation, inhibitor mode; U2OS PGC1a acetylation, AlphaScreen anti-acetyl-lysine; with virally co-expressed GCN5 acetyltransferase; inhibition, % at 15.6 µM; 350,000 tested, 0.17% active;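 active means every replicate shows inhibition of at least 40%; inconclusive means mean inhibition at least 40% but some replicate below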;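 further: 0% = neutral control wells and 100% = positive control wells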
C2C12 statin: protects C2C12 myotubes from simvastatin toxicity | 330,000 tested, 0.78% active | AID 602340 | ATP luminescence, 48 h; scaled: DMSO 0, geranylgeraniol control 100 | rescue of ATP level, % at 7.49 µM;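 active means mean ATP rescue above about 67%, or every replicate alone reaching that limit, limit read from the data, passing the limit was not always enough; inconclusive means no clear call, values can overlap the other calls; inactive means mean under the limit and some replicate under it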;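 further: myotubes were challenged with 10 µM simvastatin during compound exposure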
Rtt109 Vps75: blocks Candida albicans Rtt109/Vps75 acetyltransferase activity. Q5AAJ8. purified Rtt109/Vps75, ThioGlo CoA-SH fluorescence, 4 h. inhibition, % at 34.9 µM. 330,000 tested, 0.16% active;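 active means inhibition of at least 50% in every replicate; inconclusive means best replicate reaches 50% inhibition but some replicates fall short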
S100A4 MyoIIA: blocks human S100A4 binding to myosin IIA peptide; P26447; S100A4/TAMRA-MyoIIA peptide fluorescence polarization; inhibition, % at 10.7 µM; 360,000 tested, 0.14% active;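 active means mean inhibition of at least 70% across replicates, with every replicate also reaching that level; inconclusive means mean inhibition reaches 70% but some replicates fall short; inactive means mean inhibition below 70%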
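Material: S100A4 monomer protein | Medium: HEPES pH 7.2 with CaCl2, KCl, NaCl, DTT, Triton | Reagent: Labelled myosin peptide probe, 5 nM | Doses: One dose per compound | Times: 5 min incubation before reading | Benchmarks: Neutral control DMSO, positive control TFP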
C2C12 COX5a inh: inhibitors of PGC-1a target COX5a expression in C2C12 myotubes; AID 743461; 45 tested, under 10 active; shares compounds with PGC1a acetyl inh; maximal activity, %; C2C12 myotubes PGC-1a adenovirus, COX5a qPCR;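 active means fitted dose curve reaching 40% activity at or below the highest valid dose tested; inconclusive means flat fit between 30% and 70%, or an unusable fit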
AID743468: change in PGC-1a target gene PDK4 expression, dose response, C2C12 myotubes, RT-qPCR, cherry-pick. shares compounds with PGC1a acetyl inh. PGC-1a adenovirus, PDK4 mRNA qPCR. PDK4 expression increase, % at 19.5 µM. 45 tested, under 10 active;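 active means fitted curve reaching a 40% PDK4 expression rise at or below the top valid tested dose; inconclusive means no clear call, values can overlap the other calls; inactive means the rest, including shifts the wrong way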
* = called active by the depositor; ? = inconclusive; nt = no result given.

SMILES	ERAP1 inh	PGC1a acetyl inh	C2C12 statin	Rtt109 Vps75	S100A4 MyoIIA	C2C12 COX5a inh	AID743468
O=C1C=CCCN1C(=O)/C=C/c1ccccc1Cl	2	73*	nt	nt	39	nt	nt
O=c1[nH][nH]c(-c2ccccc2O)c1C(C[N+](=O)[O-])c1ccc(Cl)cc1Cl (stereo not drawn)	2	-2	18	-3	-6	nt	nt
C[C@H](CO)N1C[C@H](C)[C@@H](CN(C)Cc2ccc(F)cc2)Oc2ncc(C#Cc3cccnc3)cc2C1=O	nt	4	6	nt	10	nt	nt
C[C@@H]1CCCCO[C@@H](CN(C)Cc2ccc3c(c2)OCO3)[C@H](C)CN([C@H](C)CO)C(=O)c2cc(NC(=O)Nc3ccccc3)ccc2O1	0	-32	nt	nt	6	nt	nt
COc1ccc(CN(C)C[C@H]2Oc3ccc(NS(=O)(=O)c4ccc(Cl)cc4)cc3CC(=O)N([C@H](C)CO)C[C@H]2C)cc1	-1	-7	63	nt	15	nt	nt
Cc1ccccc1/C=C/c1cc[n+](C)cc1	31*	-11	nt	-24	-3	nt	nt
CCNC(=O)C[C@@H]1C=C[C@@H](NC(=O)C2CC2)[C@H](CO)O1	4	0	-4	nt	8	nt	nt
CC(=O)N(C)C[C@H]1Oc2ncc(-c3ccc(C#N)cc3)cc2C(=O)N([C@H](C)CO)C[C@@H]1C	0	-3	-5	nt	-1	nt	nt
CC1(C)CC(=O)C2=C(C1)N(c1cccnc1)C(N)=C(C#N)C2c1cccs1 (stereo not drawn)	0	nt	nt	-2	-4	nt	nt
Cc1nc(Nc2ccc(S(N)(=O)=O)cc2)sc1C(=O)Nc1ccccc1	-1	?	nt	-11	4	-26	-8
Cc1ccccc1CSc1nnc(-c2ccco2)n1Cc1ccco1	nt	99*	nt	3	nt	nt	nt
N#Cc1ccc(OCC(=O)N2CCN(S(=O)(=O)c3ccc(Cl)s3)CC2)cc1	-2	nt	1	0	-10	nt	nt
Cc1cc(C)n(C(=O)c2ccc(S(=O)(=O)NCC3CCCO3)cc2)n1 (stereo not drawn)	nt	2	112*	-4	nt	nt	nt
CC1=C(Cl)C2=NS(=O)(=O)CCN2C=C1Cl	5	?	nt	7	-7	-23	0
Cc1cc2c(c(/C=C/C(=O)c3ccccc3)c1)OC1(C=C2)Oc2ccccc2C(=O)N1C (stereo not drawn)	2	50*	nt	nt	3	-44	-53
C#CCOCCOCCOCCNc1nc(N2CCN(C(=O)[C@H](CCCN=C(N)N)n3cc(C(N)[C@@H](C)CC)nn3)CC2)nc(N2CCN(C(=O)[C@H](CCCCN)n3cc([C@@H](N)CC(N)=O)nn3)CC2)n1 (stereo partly drawn)	-8	nt	0	80*	-1	nt	nt
CO[C@@H](C(=O)N(C)C[C@@H]1OCc2ccccc2-c2c(n(C)c3ccccc23)C(=O)N([C@H](C)CO)C[C@@H]1C)c1ccccc1	1	-6	-6	nt	9	nt	nt
C[C@H]1CN([C@@H](C)CO)S(=O)(=O)c2ccc(-c3ccccc3)cc2O[C@@H]1CN(C)Cc1cccc(F)c1	-4	48*	-46	nt	9	-51	-20
N#C[C@@H]1[C@@H](c2ccccc2)[C@H](CO)N1C(=O)Nc1cccc(F)c1	-1	-2	8	nt	-9	nt	nt
Cc1cccc(NC(=O)CNC(=O)Cn2ncc(Cl)c(Cl)c2=O)c1C	nt	?	8	-1	nt	-39	26
CCOC(=O)CCCNC(=O)CN1CCC(c2nc3ccccc3s2)CC1	-1	1	2	40	0	nt	nt
O=C(Nc1ccc(C(F)(F)F)cc1)N1C[C@@H]2N[C@H](C1)C2c1ccc(-c2ccccc2)cc1 (stereo partly drawn)	2	?	nt	nt	10	-43	-24
C[C@@H]1CN([C@@H](C)CO)C(=O)c2c(c3ccccc3n2C)-c2ccccc2CO[C@H]1CN(C)Cc1ccccc1C(F)(F)F	nt	-3	nt	nt	35	nt	nt
CS(=O)c1nc(-c2ccc(Br)cc2)cc(-c2ccccc2)c1C#N (stereo not drawn)	-1	91*	-4	nt	7	-38	11
COc1ccccc1C#Cc1ccc2c(c1)O[C@@H](CN(C)Cc1cccnc1)[C@H](C)CN([C@H](C)CO)S2(=O)=O	4	43*	-48	nt	9	11	?
SMILES	ERAP1 inh	PGC1a acetyl inh	C2C12 statin	Rtt109 Vps75	S100A4 MyoIIA	C2C12 COX5a inh	AID743468
COC(=O)c1ccc(NC(=O)CSc2n[nH]c(-c3ccncc3)n2)cc1	nt	-14	77*	-9	nt	nt	nt
C[C@@H]1CN([C@H](C)CO)C(=O)Cc2cc(NC(=O)Nc3ccc(F)cc3)ccc2O[C@H]1CN(C)S(=O)(=O)c1ccc(Cl)cc1	1	1	22	nt	-2	nt	nt
CN1CCN(C(=O)/C=C/c2ccc(Cl)c(Cl)c2)CC1	0	5	nt	-1	-5	nt	nt
CCOc1cc(CNC2CCCC2)cc(Cl)c1OCc1ccc(F)cc1	nt	78*	8	13	nt	-27	-9
O=C(NC(=S)Nc1ccccc1N1CCCCC1)c1cccs1	nt	nt	nt	-25	nt	nt	nt
Cc1nc(NCc2ccco2)c2cn[nH]c2n1	-2	2	95*	-4	-2	nt	nt
O=c1cc(CSc2ccccn2)[nH]c(=O)[nH]1	nt	?	nt	-7	nt	-27	-6
COc1ccccc1-c1ccc([C@@H]2[C@@H]3CN(S(=O)(=O)c4ccc(-c5ccccc5)cc4)C[C@H]2N3)cc1	-5	-56	nt	nt	16	-34	-44
COc1ccc(NC(=O)N(C)C[C@@H]2Oc3ccc(NS(C)(=O)=O)cc3CC(=O)N([C@H](C)CO)C[C@H]2C)cc1	-1	10	-22	nt	-1	nt	nt
CCc1ccc(-c2nn(-c3ccccc3)cc2C2SCC(=O)N2Cc2ccco2)cc1 (stereo not drawn)	nt	nt	nt	-8	nt	nt	nt
C[C@H](CO)N1C[C@H](C)[C@@H](CN(C)C(=O)C2CCCCC2)Oc2cc(C#Cc3ccncc3)ccc2S1(=O)=O	-7	?	7	nt	-7	-21	-2
C[C@H](CO)N1C[C@H](C)[C@@H](CN(C)C)Oc2ccc(NC(=O)CCC(F)(F)F)cc2CC1=O	-2	3	-4	nt	44	nt	nt
CCC(=O)Nc1ccc2c(c1)OC[C@@H](C)N(CC1CCOCC1)C[C@@H](C)[C@H](OC)CN(C)C2=O	-2	0	15	nt	-4	nt	nt
Nc1ncnc(NCc2ccc(F)cc2)c1[N+](=O)[O-]	0	50*	nt	0	-7	-25	32
O=C(NC1CCCN(Cc2ccc(Cl)cc2)C1)c1c(F)cccc1F (stereo not drawn)	-4	3	11	0	-5	nt	nt
CC[C@H](C)[C@H](NC(=O)c1ccc(Cl)cc1)C(=O)OCC(=O)c1ccc2c(c1)NC(=O)CO2	nt	?	-1	1	nt	-16	5
CCN1CCN(Cc2ccc(NC(=O)c3cc(NC(=O)c4cncc(-c5ccc(C#N)cc5)c4)cc(OC)c3)cc2C(F)(F)F)CC1	-1	86*	-5	-5	-3	-46	1
Cc1nc2ccccn2c1C(=O)/C=C/c1ccc(F)cc1	nt	?	23	8	nt	-23	6

Screening results deposited in PubChem BioAssay by Broad Institute.
